Source: article PMC7884954 (International Journal of Nanomedicine, 2021)

Columns and labels:
Ex vivo hemolysis assay = conditions: human, washed red blood cells (RBC suspension diluted 1:50), pH 7.4
Procedure, shortened: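 Donor blood in EDTA was spun at 500× g for 5 min. RBCs were washed three times in DPBS pH 7.4, then diluted 1:50 in PBS. The suspension was incubated with test formulations in V-bottom plates for 1 h at 37 °C with orbital shaking. After centrifugation, supernatant absorbance was read at 540 nm. Triton X-100 defined 100% hemolysis, with saline as the other control. Triplicates, mean ± S.D.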

blood plasma = test: Activated partial thromboplastin time test
Procedure, shortened: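 Plasma was separated from fresh blood by centrifugation at 5000x g for 5 min. It was mixed with an equal volume of test formulation and aPTT reagent, and coagulation was activated with pre-warmed […] CaCl2. Clotting time (s) was recorded spectrophotometrically on a coagulation analyzer, […]. Triplicates, mean ± S.D.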

SK-OV-3 cells [1] = test: Cellular uptake pathway analysis with chlorpromazine and Filipin-III; assay type: cell-based, human; conditions: 30 µM chlorpromazine, 15 µM Filipin III, light dose 0.5 Jcm^−2
Procedure, shortened: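 SK-OV-3 cells seeded at 10,000/well, adhered overnight (37 °C, 5% CO2), washed in PBS with Ca2+/Mg2+. Pre-incubated 1 h with chlorpromazine (30 µM) or Filipin III (15 µM), then exposed to test formulations or free drugs in DMSO (photosensitiser 1.5 µM, chemotherapeutic 50 µM) for a total of 4 h. Medium replaced, irradiated 0.50 J.cm−2, MTT after 24 h; un-irradiated dark control.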

[2] = system: female albino (BALB/c) mice; test: In vivo acute toxicity: histopathological examinations; conditions: i.v., after 7 days, H&E stain
Procedure, shortened: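 Female BALB/c mice (30–35 g, 8–10 weeks) were randomised to 6 groups (n=3) and given test formulations i.v. via tail vein as two equal doses on days 1 and 3; the saline group was the control. OECD 425 was followed except for the i.v. route. At day 7 mice were killed by cervical dislocation. Heart, liver, kidney and lungs were saline-washed, sectioned by rotary microtome, H&E-stained and examined by light microscopy.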

[3] = system: female albino (BALB/c) mice; test: In vivo acute toxicity: serum biochemical analysis; conditions: i.v., after 7 days
Procedure, shortened: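 Female BALB/c mice (30–35 g, 8–10 weeks) were used in groups of 3. Free drugs in 0.1% DMSO, formulations or saline were given i.v. via tail vein as two equal doses on days 1 and 3 (mTHPC 0.15 mg.kg−1, THP 5 mg.kg−1 equivalent). On day 7, blood was drawn under anesthesia by thoracic puncture and spun at 1200x g for 10 min. Supernatant was stored at −20 °C and then analysed on a serum biochemistry analyzer.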

SK-OV-3 cells [4] = test: In vitro cytotoxicity; assay type: cell-based, human
Procedure, shortened: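 SK-OV-3 cells (IMDM, 10% FCS, non-essential amino acids, 37°C, 7% CO2) were seeded at 10,000/well and left to adhere overnight. They were exposed to a concentration series of free drug (in DMSO) or formulations for 4 h, then switched to fresh medium without irradiation (dark). Next day, MTT (2 mg.mL−1) was added for 4 h, formazan was dissolved in DMSO, and A570 was read. Untreated cells were set as 100%. Three independent experiments; IC50 from non-linear fit.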

SK-OV-3 cells [5] = test: Assessment of reactive oxygen species; assay type: cell-based, human; conditions: mTHPC 5 µM, THP 50 µM, 4 h, light dose 0.5 J.cm^−2 vs dark
Procedure, shortened: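 SK-OV-3 cells (IMDM, 10% FCS, non-essential amino acids, 37°C, 7% CO2) were seeded at 25,000/well overnight and washed with DPBS pH 7.4 containing Ca2+/Mg2+. They were loaded with 25 µM H2DCFDA for 1 h at 37 °C, washed, then exposed to free drug or formulation for 4 h at 37°C. After medium exchange, cells were irradiated at 652 nm, lysed, and read at λex 485/λem 520 nm.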

SK-OV-3 cells [6] = test: In vitro genotoxicity, alkaline comet assay; assay type: cell-based, human; conditions: SK-OV-3, 4 h, equitoxic dose, light dose 0.05 Jcm^−2
Procedure, shortened: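 SK-OV-3 cells (100,000/well, six-well plate) adhered overnight, then treated with test formulations for 4 h at 37 °C. After a medium change, cells were irradiated at an equitoxic light dose giving 80% viability and returned for 12 h. Cells were trypsinised, washed twice in PBS, set to 80,000 cells/mL and embedded in 1% low-melting agarose. Slides were ethanol-fixed (70%, 20 min), SYBR Safe-stained and viewed by fluorescence microscopy; 50 comets scored per formulation.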

[7] = system: female albino (BALB/c) mice; test: In vivo acute toxicity: body visceral index; conditions: i.v., post 7 days
Procedure, shortened: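 Female BALB/c mice (30–35 g, 8–10 weeks; 22 ± 2 °C, 12 h light/dark) were randomised into 6 groups of 3. Free drugs in 0.1% DMSO, formulations or saline were given i.v. via tail vein as two equal doses on days 1 and 3 (mTHPC 0.15 mg.kg−1, THP 5 mg.kg−1 equivalent). On day 7, after cervical dislocation, heart, kidney, liver and lungs were washed in saline and weighed. Organ-to-body weight index was compared with controls; mean ± S.D.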

Row | SMILES | hemolysis at 1 h (Ex vivo hemolysis assay) [%] | aPTT coagulation time (blood plasma) [s] | Cellular uptake mechanism (SK-OV-3 cells [1]) | Histopathology: kidney [2] | Histopathology: liver [2] | Histopathology: lungs [2] | ALP level vs control group [3] | ALT level vs control group [3] | AST level vs control group [3] | Bilirubin level vs control group [3] | Creatinine level vs control [3] | Total protein level [3] | Uric acid level vs control group [3] | Cytotoxicity (reduction in cell viability) (SK-OV-3 cells [4]; SK-OV-3, dose of 100 µM, no irradiation) [%] | Intracellular ROS production (SK-OV-3 cells [5]) | DNA damage class (olive tail moment, comet assay) (SK-OV-3 cells [6]) | Visceral body index: kidney weight vs control group [7] | Visceral body index: liver weight vs control group [7] | Reduction of cell viability (dark toxicity) (SK-OV-3 cells [4]; SK-OV-3, without irradiation, highest mTHPC concentration 5 µM) [%]
1 | COc1cccc2c1C(=O)c1c(O)c3c(c(O)c1C2=O)C[C@@](O)(C(=O)CO)C[C@@H]3O[C@H]1C[C@H](N)[C@H](O[C@@H]2CCCCO2)[C@H](C)O1 [THP, [2″R]‐4′‐O‐tetrahydropyranyl‐doxorubicin] | 20 | 127.7 | None of the inhibitors was able to minimize the uptake | signs of necrosis, apoptosis, as well as congestion of the renal tissue | some signs of the apoptotic cells with fibrosis, pyknosis (condensation of nuclei due to apoptosis) and hepatic lesions | small changes in the lung′s histology with the breakage of the lung′s fiber | highest increase | increased | highest level | slightly higher | increased | slight increase | moderately increased | 72.26 ± 5.40 | no significant difference in the ROS levels | class-II (class-II damage (5–20%; low damage)) | slight increase in the organ weight | highest increase | –
2 | Oc1cccc(-c2c3nc(c(-c4cccc(O)c4)c4ccc([nH]4)c(-c4cccc(O)c4)c4nc(c(-c5cccc(O)c5)c5ccc2[nH]5)CC4)C=C3)c1 [mTHPC, 5, 10, 15, 20-tetrakis (3-hydroxyphenyl) chlorin] | 14 | 60.2 | None of the inhibitors was able to minimize the uptake | – | – | – | – | increased | slightly higher | slightly higher | increased | slight increase | – | – | increased levels of intracellular ROS | class-II (class-II damage (5–20%; low damage)) | slight increase in the organ weight | – | 18.51 ± 1.87
